# FN deposit inh – fibronectin deposition inhibition; inhibition, % at 12.6 µM; 350,000 compounds, 0.086% hits; AID 743247; AH1F fibroblasts, Alexa488-fibronectin deposition fluorescence, overnight;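 active = mean inhibition across replicates of 30% or more, regardless of how many single replicates reach that level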;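 note: positive control wells lacked labelled fibronectin entirely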
#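 Measured by – fluorescence 485/525 nm · System – AH1F fibroblast monolayer, labelled fibronectin deposition · Amount – 10000 cells per well · Buffer or medium – serum-reduced DMEM (2% serum) · Doses – single dose, pinned · Also added – fluorescent fibronectin at 24 nM final · Schedule – 1 h cell attachment, overnight exposure to compound and label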
# HIV Env fusion – HIV envelope-mediated fusion inhibition; 360,000 compounds, 1.1% hits; inhibition, % at 12.3 µM; HeLa-JRFL Env/CEM21 cell fusion, luciferase; AID 651610;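 active = mean replicate inhibition score of at least 50 and every replicate individually at or above 50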;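 note: 0% = plate neutral controls and 100% = maraviroc near 300 nM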
# S100A4 inh HTS – inhibitors of human S100A4 binding to myosin IIA peptide; P26447; S100A4/TAMRA-MyoIIA peptide fluorescence polarization; inhibition, % at 10.7 µM; 360,000 compounds, 0.14% hits; AID 652163;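 active = mean inhibition of at least 70% across replicates, with every replicate also reaching that level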
# Target sequence (P26447 whole entry, looked up): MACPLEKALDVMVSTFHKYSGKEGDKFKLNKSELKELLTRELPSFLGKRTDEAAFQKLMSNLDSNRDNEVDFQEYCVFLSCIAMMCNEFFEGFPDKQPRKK
#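 Material: S100A4 monomer protein / Buffer or medium: 50 mM HEPES pH 7.2, 10 mM CaCl2, 100 mM KCl / Times: 5 min incubation before reading / Benchmarks: neutral control DMSO, positive control TFP / Reagent: labelled myosin peptide probe, 5 nM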
# miR122 inh – blocks miR-122 activity in Huh7 sensor cells; Huh7 miR-122 Renilla luciferase sensor, 48 h; neutral wells = 0, positive control = 100; activation (reporter increase), % at 12.5 µM; 340,000 compounds, 0.3% hits;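 active = mean replicate activation score at least 90 and every replicate individually at or above 90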;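 note: higher luciferase means less miR-122 activity so hits act as miR-122 inhibitors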
# rRNA inh HTS – selective bacterial rRNA inhibition in E. coli | GFP signal change (wild-type ribosome), % (test concentration not listed) | E. coli WT GFP vs humanized-ribosome RFP mutants, fluorescence, 24 h; active compounds read low; DMSO median 0, no signal -100 | 350,000 compounds, 1.6% hits;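 active = significant combined selectivity score with lowered wild-type GFP, culture density cut under 30%, mutant RFP and density less affected; inactive = any of these conditions unmet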
# Vif imaging – HIV Vif inhibition; HEK293T cells, Vif self-association by quenched fluorescence, imaging, 24 h; inhibition, % at 7.49 µM; 340,000 compounds, 0.35% hits; in the data active = inhibition above about 50%, passing the limit was not always enough
# * marks the source's active call; other numbers are inactive results; x = no result shown; [ ] = remark or other dose. This is a sample that favours compounds with a hit; in the whole collection about 2.6% have one here.
SMILES,FN deposit inh,HIV Env fusion,S100A4 inh HTS,miR122 inh,rRNA inh HTS,Vif imaging
COc1ccc(S(=O)(=O)Nc2ccc3c(c2)C(=O)N([C@@H](C)CO)C[C@H](C)[C@H](CN(C)C)O3)cc1,x,-6[16.7 µM],3,1[16.7 µM],3,x
Nc1ccn([C@@H]2O[C@H](CO)[C@@H](O)[C@@H]2O)c(=O)n1,-3,47,-3,2,x,-14
C[C@@H]1CN([C@@H](C)CO)C(=O)c2cc(NC(=O)Nc3ccc4c(c3)OCO4)ccc2O[C@@H](C)CCCCO[C@H]1CN(C)Cc1ccc(C(F)(F)F)cc1,x,61*[16.7 µM],-5,-9[16.7 µM],1,x
CN(C)CCCN=Cc1c(O)n(Cc2ccccc2)c(=O)c2ccccc12,x,x,x,5,x,3
COC(=O)c1cc(NC(=O)c2cc3ccccc3o2)cc(C(=O)OC)c1,2,-14,-4,2,-23*,-8
COc1cccc(C#Cc2ccc3c(c2)[C@H]2[C@H](CCN2C(=O)Cc2ccccc2)[C@@H](CO)N3C)c1,-4,x,x,x,4,x
O=C(Nc1ccccc1N1CCN(C(=O)c2ccccc2)CC1)c1ccc(Cl)cc1,-7,-3,-4,12,-19,-2
Cc1ccc(S(=O)(=O)Nc2ccc3c(c2)C(=O)N([C@H](C)CO)C[C@H](C)[C@@H](CN(C)C(=O)c2ccncc2)OCCCC[C@H](C)O3)cc1,-5,3[16.7 µM],x,4[16.7 µM],-3,x
O=C1CN(S(=O)(=O)c2cc(Br)ccc2Br)CCN1,-5,-5,-1,1,19,5
CCOC(=O)N1CCN(C(=O)c2cc3c(-c4cccc(OC)c4)nn(C)c3s2)CC1,10,15,-3,-5,-29*,-1
CN(C)c1ccc(-c2noc(C3CCN(S(=O)(=O)c4cccc(Cl)c4)CC3)n2)cc1,x,56*,x,x,x,-8
O=C(COC(=O)CCC(=O)c1ccc(F)cc1)NCc1ccccc1Cl,10,-5,-3,-5,-30*,22
CCOC(=O)C[N+](C)(C)CCOC1CC2CCC1(C)C2(C)C (stereo not given),-9,-16,x,x,x,1
OCC1OC(n2ccc3c2ncn2ncnc32)C(O)C1O (stereo not given),7,55*,1,x,22,11
O=C1CC[C@@H](O)CCN1CC[C@H](Sc1ccccc1)c1ccccc1,-5,-8,2,-3,-31*,-3
COc1cc(CN2CC(=O)N(c3cccc(Cl)c3C)C2=S)cc(OC)c1OC,7,5,-1,13,-4,-1
COc1ccc(C(=O)CSc2nnn(-c3cccc(NC(C)=O)c3)n2)cc1,-2,-21,-1,3,x,x
Cc1ccc(C(=O)Nc2cnc3ccccc3c2)cc1,1,94*,x,5,x,1
CCOC(=O)CN(C(=O)CSc1nnnn1C)c1ccccc1,6,71*,0,2,14,-10
C[C@H](CO)N1C[C@H](C)[C@H](CN(C)Cc2ccc(C(=O)O)cc2)Oc2ccc(NC(=O)NC3CCCCC3)cc2CC1=O,x,x,-2,0[16.7 µM],2,x
COc1ccc(-c2noc(CCC(=O)N3CCN(c4cccc(OC)c4)CC3)n2)cc1,-3,1,-4,-1,-32*,-6
Nc1nn2cc(-c3ccccc3)nc2c2ccccc12,-4,-277,-6,x,-41*,-7
C[C@@H]1CN([C@H](C)CO)C(=O)c2cc(C#CCc3ccccc3)cnc2O[C@@H]1CN(C)Cc1ccccc1,x,x,18,x,1,x
CCc1nnc(NS(=O)(=O)c2ccc(NC(=O)c3cc(Cl)ccc3Cl)cc2)s1,1,0,2,x,-49,2
C(=N\N1CCN(Cc2cccc3ccccc23)CC1)/c1cccnc1,x,x,8,x,-30*,2
COc1ccc(CCNc2nnc(Sc3nnnn3-c3ccccc3)s2)cc1OC,-10,-222,x,41,x,139*
CC(C)NC(=O)Nc1n[nH]c(Nc2ccc(Cl)cc2)n1,9,-70,3,0,-18*,5
